Only some compounds are listed: those with a hit (about 1% of all), similar ones and a draw of the others.
RAD54 inh = inhibitors of human RAD54 branch migration | AID 602329 | hit rate 0.14% among 360,000 | Q92698 | inhibition, % at 10.4 µM | RAD54 Holliday junction branch migration, FAM/BHQ fluorescence;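 active means mean normalized replicate activity at least 40 and at least half of replicates scoring 40 or more; inconclusive means only one of the two criteria met; inactive means mean below 40 and under half of replicates reaching 40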;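 further: inhibitors cause a drop in the FAM fluorescence signal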
VIM-2 inh = blocks Pseudomonas aeruginosa VIM-2 metallo-beta-lactamase | purified VIM-2, nitrocefin hydrolysis, epi-absorbance fluorescence | inhibition, % at 5.6 µM | hit rate 0.89% among 290,000 | AID 1527;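 active means inhibition above the mean of all tested compounds plus 3 SD, cutoff set per screening run, cut at about 7.5% in these data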;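 further: red hydrolysis product quenches plate fluorescence so inhibitors raise well fluorescence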
PvdQ acylase = blocks Pseudomonas aeruginosa PvdQ acylase activity | inhibition, % at 10 µM | AID 488965 | hit rate 0.063% among 340,000 | purified PvdQ acylase, fluorescence plate reader; in the data active means inhibition above about 30%, passing the limit was not always enough; inconclusive means no clear call, values can overlap the other calls
IMP-1 inh-1 = blocks Pseudomonas aeruginosa IMP-1 metallo-beta-lactamase | purified IMP-1, nitrocefin hydrolysis, epi-absorbance fluorescence | inhibition, % at 5.6 µM | hit rate 0.45% among 290,000;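 active means inhibition above the mean plus 3 SD of all compounds in the same screening run, cut at about 4.5% in these data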
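System – purified recombinant IMP-1 beta-lactamase · Input – IMP-1 dispensed at 0.2 nM · Timing – 15 min preincubation plus 25 min reaction at 25 °C · Signal – Epi-absorbance fluorescence, 480 nm excitation, 530 nm emission · Measure – percent IMP-1 inhibition derived from blank-referenced optical density · Controls – Enzyme-plus-DMSO low control, enzyme-free DMSO high control · Replication – singlicate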
DNA FID counter = fluorescent intercalator displacement, NS3 helicase counter-screen; hit rate 0.17% among 290,000; DNA fluorescent intercalator displacement, fluorescence; inhibition, % at 7.9 µM; AID 1845; in the data active means inhibition above about 37%;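 further: higher means more ethidium bromide displaced from hairpin DNA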
IMP-1 inh-2 = blocks IMP-1 metallo-beta-lactamase in VIM-2 selectivity screen. shares compounds with VIM-2 inh. purified IMP-1, nitrocefin hydrolysis, epi-absorbance fluorescence. inhibition, % at 5.6 µM. 1,300 tested, under 10 active; call rule not given here
VIM-2 FRET ctr = VIM-2 FRET inhibition, artifact counter-screen. purified VIM-2, CCF2 FRET substrate hydrolysis. AID 1857. hit rate 23% among 1,300. inhibition, % at 5.6 µM. shares compounds with VIM-2 inh;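 active means inhibition above the mean of all tested compounds plus 3 SD, cut at about 19% in these data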
TEM-1 inh = selectivity counter-screen for VIM-2 inhibitors: E. coli TEM-1 inhibitors; Purified TEM-1, nitrocefin hydrolysis, epi-absorbance fluorescence; AID 1866; hit rate 3% among 1,300; inhibition, % at 5.6 µM; shares compounds with VIM-2 inh;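 active means inhibition above that campaign's mean inhibition plus 3 SD, cut at about 0.46% in these data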
Target sequence (P62593 whole entry, looked up): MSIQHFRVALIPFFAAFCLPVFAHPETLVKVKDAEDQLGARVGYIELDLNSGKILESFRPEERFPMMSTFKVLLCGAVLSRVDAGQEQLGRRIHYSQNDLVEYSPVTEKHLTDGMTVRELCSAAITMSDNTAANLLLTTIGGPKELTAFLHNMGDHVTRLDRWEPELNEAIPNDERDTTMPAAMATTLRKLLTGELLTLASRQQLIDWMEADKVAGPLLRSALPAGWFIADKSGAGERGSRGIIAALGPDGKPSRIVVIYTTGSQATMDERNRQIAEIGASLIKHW
VIM-2 confirm 2 = confirmation of P. aeruginosa VIM-2 metallo-beta-lactamase inhibitors; shares compounds with VIM-2 inh; purified VIM-2, nitrocefin hydrolysis, epi-absorbance; inhibition, % at 5.6 µM; hit rate 96% among 1,300; AID 2187;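 active means inhibition of the VIM-2 beta-lactamase enzyme above about 11% from the earlier first-round screen, limit read from the data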
DNA binding = DNA binding artifact in Rad54 counter-screen | Acridine orange-DNA displacement, fluorescence polarization, 20 min | hit rate 8% among 460 | AC50, µM (series often up to 35 µM) | shares compounds with RAD54 inh;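 active means signal drop giving an AC50 within twice the top valid tested concentration of each sample, actives reach about 35 µM in these data; inactive means activity opposite to expected, plus the rest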;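 further: polarization loss reports compound binding to salmon sperm DNA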
A number is an active result; n = inactive; u = inconclusive; x = not tested or not shown.

SMILES | RAD54 inh | VIM-2 inh | PvdQ acylase | IMP-1 inh-1 | DNA FID counter | IMP-1 inh-2 | VIM-2 FRET ctr | TEM-1 inh | VIM-2 confirm 2 | DNA binding
c1ccc2c(c1)oc1c(Nc3ccc(CN4CCOCC4)cc3)ncnc12 | 54.1 | 14.7 | n | n | n | n | n | n | 24.9 | n
CCOC(=O)N1CCN(S(=O)(=O)c2ccc(C(=O)Nc3sc4c(c3C(=O)OC)CCN(C)C4)cc2)CC1 | u | 76.8 | n | n | n | n | n | n | 82.0 | n
CCOc1ccc2nc(C)cc(Nc3ccc4c(c3)OCCO4)c2c1 | 58.1 | 18.1 | n | n | n | n | n | n | 31.2 | n
Cc1ccc(-c2csc(=Nc3cccnc3)n2CCCN2CCCC2=O)cc1C | x | n | n | n | n | x | x | x | x | x
COc1ccc(CCNC(=O)c2cc3c(=O)n4ccccc4nc3n(CCCN3CCOCC3)c2=N)cc1OC | u | 14.8 | n | n | 46.1 | n | n | n | 20.9 | n
COc1ccc(C(=O)NCCCn2ccnc2)cc1 | n | n | n | n | n | x | x | x | x | x
CCOC(=O)c1c(-c2ccc(-c3ccccc3)cc2)csc1NC(=O)CNCCN(C)C | 53.5 | 17.5 | n | n | n | n | n | n | 26.9 | n
COc1ccccc1Nc1c2ccccc2nc2ccccc12 | 58.6 | 24.1 | n | n | n | n | n | n | 35.7 | n
COc1ccc2nc3cc(Cl)ccc3c(Nc3cc(CN4CCCC4)c(O)c(CN4CCCC4)c3)c2n1 | 124.5 | 20.6 | x | n | 103.1 | n | n | n | 32.9 | 3.72µM
CN1C[C@@H](O)COC[C@@H]2O[C@H](CC(=O)NC3CCC3)CC[C@H]21 | n | x | x | x | x | x | x | x | x | x
C[C@H](CO)N1C[C@H](C)[C@H](CN(C)C(=O)Nc2ccc(C(F)(F)F)cc2)Oc2ccc(NS(=O)(=O)c3ccc(F)cc3)cc2CC1=O | n | x | x | x | x | x | x | x | x | x
Cc1ccc2ncccc2c1N | n | n | n | n | n | x | x | x | x | x
CCOC(=O)c1cnc2c(C)c(Cl)ccc2c1NCCCN1CCOCC1 | 60.0 | 16.4 | n | n | 54.4 | n | n | n | 24.9 | n
CCOC(=O)c1cnc2c(ccc3ccccc32)c1NCCCN(C)C | 123.5 | 25.3 | n | n | 81.1 | n | n | n | 34.9 | n
Cc1cc(=O)oc2c(C)c(OC(C)C(=O)NCCCN3CCOCC3)ccc12 (stereo not given) | n | n | n | n | n | x | x | x | x | x
CC(C)NC(=O)N(C)C[C@@H]1OCCCC[C@H](C)Oc2ccc(NC(=O)CCC(F)(F)F)cc2C(=O)N([C@@H](C)CO)C[C@@H]1C | n | x | x | x | x | x | x | x | x | x
C[C@H]1CN([C@@H](C)CO)C(=O)Cc2cc(NS(=O)(=O)c3ccc(Cl)cc3)ccc2O[C@@H]1CN(C)C(=O)NC1CCCCC1 | n | x | x | x | x | x | x | x | x | x
Cc1cc(NCCCN(C)C)n2c(nc3ccccc32)c1C#N | 69.5 | 56.6 | n | n | n | n | n | n | 64.7 | n
CCOC(=O)c1cc(-c2ccncc2)nc2c1c(C)nn2-c1ccccn1 | 65.2 | 42.4 | n | n | n | n | n | n | 57.6 | n
O=C1c2cccc3cccc(c23)C(=O)N1CC1CCN(CC(O)COc2ccc3ccccc3c2)CC1 (stereo not given) | n | x | n | x | x | x | x | x | x | x
C[C@H](CO)N1C[C@H](C)[C@H](CN(C)S(C)(=O)=O)Oc2c(NS(=O)(=O)c3ccccc3)cccc2C1=O | n | x | x | x | x | x | x | x | x | x
O=C(NCCCN1CCCC1)c1cc2c(Cl)nc3ccccc3c2s1 | u | 22.4 | n | n | n | n | n | n | 34.8 | n
CCN(CC)CCNC(=O)c1cc2c(=O)n(C)c3ccccc3c2s1 | 61.9 | 18.2 | n | n | n | n | n | n | 26.1 | n
CN(C)c1ccc(C=C2SC(=S)NC2=O)cc1 | n | x | n | x | x | x | x | x | x | x
O=C1c2ccccc2C(=O)N1CSc1nnc2c3ccccc3n(CCc3ccccc3)c2n1 | n | n | n | n | n | x | x | x | x | x
SMILES | RAD54 inh | VIM-2 inh | PvdQ acylase | IMP-1 inh-1 | DNA FID counter | IMP-1 inh-2 | VIM-2 FRET ctr | TEM-1 inh | VIM-2 confirm 2 | DNA binding
Cc1cccn2c(=O)c3cc(C(=O)NCCc4ccccc4)c(=N)n(CCCn4ccnc4)c3nc12 | 51.8 | 14.1 | n | n | n | n | n | n | 50.8 | n
O=C(COc1cc2oc(=O)c3c(c2cc1Cl)CCC3)NCCN1CCOCC1 | n | 23.2 | n | n | n | n | n | n | 29.7 | x
C#CCOCCOCCOCCNc1nc(N2CCN(C(=O)CCCCCCCCCCNC(=O)[C@H](CCCCN)n3cc(CCCC(=O)O)nn3)CC2)nc(N2CCN(C(=O)CCCCCCCCCCNC(=O)[C@H](CCCCN)n3cc(CCCC(=O)O)nn3)CC2)n1 | n | x | n | x | x | x | x | x | x | x
COc1ccc(/C=C2/SC(=S)N(CCC(=O)N3CCN(C)CC3)C2=O)cc1 | n | n | n | n | n | x | x | x | x | x
CC1CCCCN1CCNC(=O)c1cc2c(=O)n(C)c3ccccc3c2n1C (stereo not given) | 56.7 | 19.6 | n | n | n | n | n | n | 31.0 | n
Cc1ccc(S(=O)(=O)NCC[C@H]2CC[C@H](NC(=O)Nc3cccc(F)c3)[C@H](CO)O2)cc1 | n | x | x | x | x | x | x | x | x | x
CCOC(=O)c1cnc2ccc(OC)cc2c1Nc1ccc(N2CCN(C)CC2)cc1 | 71.8 | 76.4 | n | n | 43.9 | n | n | n | 84.7 | n
COc1ccc(NC(=O)N(C)C[C@H]2Oc3c(NC(=O)Nc4ccccc4)cccc3C(=O)N([C@H](C)CO)C[C@H]2C)cc1 | n | x | x | x | x | x | x | x | x | x
Cc1nc2ccccc2c2oc(C(=O)NCCN3CCN(C)CC3)cc12 | u | 41.8 | n | n | n | n | n | n | 53.4 | n
CCN(CC)c1ccc2cc(-c3nnc(-c4ccc(Br)cc4)o3)c(=O)oc2c1 | x | n | x | n | n | x | x | x | x | x
C[C@H](NC(=O)C[C@H]1C[C@H]2c3cc(NC(=O)Cc4ccncc4)ccc3O[C@H]2[C@@H](CO)O1)c1ccccc1 | n | x | x | x | x | x | x | x | x | x
c1cncc(-c2nnc(-c3ccco3)o2)c1 | n | n | n | n | n | x | x | x | x | x
Cc1c(OCC(=O)NC2CC(C)(C)NC(C)(C)C2)ccc2c1oc(=O)c1ccccc12 | 66.6 | 27.4 | n | n | n | n | n | n | 39.7 | n
CC1CCN(CCCNC(=O)c2cc3c(Cl)nc4ccccc4c3s2)CC1 | 89.4 | 23.2 | n | n | n | n | n | n | 32.4 | n
O=C(NCCCN1CCOCC1)c1cc2c(=O)[nH]c3ccccc3c2s1 | n | n | n | n | n | x | x | x | x | x
CN(C)CCNC(=O)c1cccc(-c2cnc3c(NC=O)cc(-c4cccc(F)c4)cn23)c1 | u | x | x | x | x | x | x | x | x | n
CC(=O)Nc1ccc(-c2ccnc3c2CC(C(=O)NCc2ccc(N4CCN(C)CC4)cc2)O3)cc1 (stereo not given) | n | x | x | x | x | x | x | x | x | x
COc1ccc(CCn2c(=N)c(C(=O)NCCN3CCOCC3)cc3c(=O)n4cccc(C)c4nc32)cc1OC | 77.3 | 19.4 | n | n | 56.2 | n | n | n | 27.1 | n
Cc1cc(NCCCOC(C)C)n2c(nc3ccccc32)c1C#N | n | 30 | n | n | n | n | n | n | 37 | x

Screening results as filed in PubChem.
